In ChEMBL document CHEMBL4732243, “Design, synthesis, and structure activity relationship analysis of new betulinic acid derivatives as potent HIV inhibitors” (Eur J Med Chem, 2021):

Assays:
[1] = tested on: Human immunodeficiency virus 1; assay: Antiviral activity against HIV-1 NL4-3 infected in human MT4 cells assessed as reduction in p24 gag protein incubated for 4 days by ELISA; format: functional, organism-based; conditions: Human immunodeficiency virus 1, NL4-3, MT4, 96 h
Procedure, shortened: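 MT-4 cells infected with HIV-1 NL4-3 at MOI 0.01, serial compound concentrations, in 96-well format. Supernatant p24 antigen measured by capture ELISA on day 4 post-infection. IC50 is the concentration that inhibits NL4-3 replication by 50%. Bevirimat run in parallel as the reference.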

MT4 = assay: Cytotoxicity against human MT4 cells assessed as reduction in cell viability incubated for 2 days by CytoTox-Glo cytotoxicity assay; format: cell-based; conditions: mt4, 48 h, time 2 day
Procedure, shortened: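 Mock-infected MT-4 cells cultured 2 days with a range of compound concentrations. Viability measured by CytoTox-Glo, following the kit protocol, as percent viable cells. CC50 is the concentration giving a 50% reduction in cell viability.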

| Compound | IC50 ([1]; read-out: IC50) | IC50 ([1]; read-out: pIC50 (converted)) | CC50 (MT4) |
| --- | --- | --- | --- |
| C=C(C)[C@@H]1CC[C@]2(C(=O)N3CCN(C(=O)CC(C)(C)C(=O)O)CC3)CC[C@]3(C)[C@H](CC[C@@H]4[C@@]5(C)CC[C@H](O)C(C)(C)[C@@H]5CC[C@]43C)[C@@H]12 | > 1000 nM |  |  |
| C=C(C)[C@@H]1CC[C@]2(C(=O)OCCCOC(=O)/C=C/c3ccc(N(C)C)cc3)CC[C@]3(C)[C@H](CC[C@@H]4[C@@]5(C)CC[C@H](OC(=O)CC(C)(C)C(=O)O)C(C)(C)[C@@H]5CC[C@]43C)[C@@H]12 | > 1000 nM |  |  |
| C=C(C)[C@@H]1CC[C@]2(C(=O)OCCCOC(=O)/C=C/c3ccc(OC)cc3)CC[C@]3(C)[C@H](CC[C@@H]4[C@@]5(C)CC[C@H](OC(=O)CC(C)(C)C(=O)O)C(C)(C)[C@@H]5CC[C@]43C)[C@@H]12 | 850 nM | 851 nM | > 2000 nM |
| C=C(C)[C@@H]1CC[C@]2(C(=O)N3CCN(C(=O)/C=C/c4ccc(OCCCCCCCC)c(OC)c4)CC3)CC[C@]3(C)[C@H](CC[C@@H]4[C@@]5(C)CC[C@H](OC(=O)CC(C)(C)C(=O)O)C(C)(C)[C@@H]5CC[C@]43C)[C@@H]12 | > 1000 nM |  |  |
| C=C(C)[C@@H]1CC[C@]2(C(=O)N3CCN(C(=O)/C(=C/c4ccc5c(c4)OCO5)CC)CC3)CC[C@]3(C)[C@H](CC[C@@H]4[C@@]5(C)CC[C@H](OC(=O)CC(C)(C)C(=O)O)C(C)(C)[C@@H]5CC[C@]43C)[C@@H]12 | 130 nM | 129 nM | > 2000 nM |
| C=C(C)[C@@H]1CC[C@]2(C(=O)N3CCN(C(=O)/C=C/c4ccc(N(C)C)cc4)CC3)CC[C@]3(C)[C@H](CC[C@@H]4[C@@]5(C)CC[C@H](OC(=O)CC(C)(C)C(=O)O)C(C)(C)[C@@H]5CC[C@]43C)[C@@H]12 | 27 nM | 26.9 nM | > 2000 nM |
| C=C(C)[C@@H]1CC[C@]2(C(=O)N3CCN(C(=O)/C=C/c4ccc(Cl)cc4)CC3)CC[C@]3(C)[C@H](CC[C@@H]4[C@@]5(C)CC[C@H](OC(=O)CC(C)(C)C(=O)O)C(C)(C)[C@@H]5CC[C@]43C)[C@@H]12 | 360 nM | 363 nM | > 2000 nM |
| C=C(C)[C@@H]1CC[C@]2(C(=O)N3CCN(C(=O)/C=C/c4ccc(OC)c(OC)c4)CC3)CC[C@]3(C)[C@H](CC[C@@H]4[C@@]5(C)CC[C@H](OC(=O)CC(C)(C)C(=O)O)C(C)(C)[C@@H]5CC[C@]43C)[C@@H]12 |  |  | > 2000 nM |
| C=C(C)[C@@H]1CC[C@]2(C(=O)O)CC[C@]3(C)[C@H](CC[C@@H]4[C@@]5(C)CC[C@H](OC(=O)/C=C/c6ccc7c(c6)OCO7)C(C)(C)[C@@H]5CC[C@]43C)[C@@H]12 | > 1000 nM |  |  |
| C=C(C)[C@@H]1CC[C@]2(C(=O)N3CCN(C(=O)/C=C/c4cccc(OC)c4)CC3)CC[C@]3(C)[C@H](CC[C@@H]4[C@@]5(C)CC[C@H](OC(=O)CC(C)(C)C(=O)O)C(C)(C)[C@@H]5CC[C@]43C)[C@@H]12 | 150 nM | 151 nM | > 2000 nM |
| C=C(C)[C@@H]1CC[C@]2(C(=O)N3CCN(C(=O)/C=C/c4ccc(O)c(OCc5cccc(Cl)c5)c4)CC3)CC[C@]3(C)[C@H](CC[C@@H]4[C@@]5(C)CC[C@H](OC(=O)CC(C)(C)C(=O)O)C(C)(C)[C@@H]5CC[C@]43C)[C@@H]12 | 190 nM |  | > 2000 nM |
| C=C(C)[C@@H]1CC[C@]2(C(=O)N3CCN(C(=O)/C=C/c4cn(C)c5ccccc45)CC3)CC[C@]3(C)[C@H](CC[C@@H]4[C@@]5(C)CC[C@H](OC(=O)CC(C)(C)C(=O)O)C(C)(C)[C@@H]5CC[C@]43C)[C@@H]12 | 140 nM | 141 nM | > 2000 nM |
| C=C(C)[C@@H]1CC[C@]2(C(=O)N3CCN(C(=O)/C=C/c4ccc(OCc5cccc([N+](=O)[O-])c5)c(OC)c4)CC3)CC[C@]3(C)[C@H](CC[C@@H]4[C@@]5(C)CC[C@H](OC(=O)CC(C)(C)C(=O)O)C(C)(C)[C@@H]5CC[C@]43C)[C@@H]12 | 750 nM | 759 nM | > 2000 nM |
| C=C(C)[C@@H]1CC[C@]2(C(=O)OCCCCCCCCN3CCN(C(=O)/C=C/c4ccc5c(c4)OCO5)CC3)CC[C@]3(C)[C@H](CC[C@@H]4[C@@]5(C)CC[C@H](OC(=O)CC(C)(C)C(=O)O)C(C)(C)[C@@H]5CC[C@]43C)[C@@H]12 | > 1000 nM |  |  |
| C=C(C)[C@@H]1CC[C@]2(C(=O)N3CCNCC3)CC[C@]3(C)[C@H](CC[C@@H]4[C@@]5(C)CC[C@H](Oc6ccc(O)c(O)c6)C(C)(C)[C@@H]5CC[C@]43C)[C@@H]12 | 490 nM | 490 nM | > 2000 nM |
| C=C(C)[C@@H]1CC[C@]2(C(=O)N3CCN(C(=O)/C=C/c4ccc5c(c4)OCCO5)CC3)CC[C@]3(C)[C@H](CC[C@@H]4[C@@]5(C)CC[C@H](OC(=O)CC(C)(C)C(=O)O)C(C)(C)[C@@H]5CC[C@]43C)[C@@H]12 | 50 nM | 50.1 nM | > 2000 nM |

| Compound | IC50 ([1]; read-out: IC50) | IC50 ([1]; read-out: pIC50 (converted)) | CC50 (MT4) |
| --- | --- | --- | --- |
| C=C(C)[C@@H]1CC[C@]2(C(=O)N3CCN(C(=O)/C=C/c4csc5ccccc45)CC3)CC[C@]3(C)[C@H](CC[C@@H]4[C@@]5(C)CC[C@H](OC(=O)CC(C)(C)C(=O)O)C(C)(C)[C@@H]5CC[C@]43C)[C@@H]12 | 180 nM | 182 nM | > 2000 nM |
| C=C(C)[C@@H]1CC[C@]2(C(=O)N3CCN(C(=O)/C=C/c4cccc(OCOC)c4)CC3)CC[C@]3(C)[C@H](CC[C@@H]4[C@@]5(C)CC[C@H](OC(=O)CC(C)(C)C(=O)O)C(C)(C)[C@@H]5CC[C@]43C)[C@@H]12 | 90 nM | 89.1 nM | > 2000 nM |
| C=C(C)[C@@H]1CC[C@]2(C(=O)CC(=O)CC(C)(C)C(=O)O)CC[C@]3(C)[C@H](CC[C@@H]4[C@@]5(C)CC[C@H](OC(=O)/C=C/c6ccc(OCOC)c(OCOC)c6)C(C)(C)[C@@H]5CC[C@]43C)[C@@H]12 | > 1000 nM |  |  |
| C=C(C)[C@@H]1CC[C@]2(C(=O)N3CCN(C(=O)/C=C/c4ccc(OCCCCCCCC)c(OCCCCCCCC)c4)CC3)CC[C@]3(C)[C@H](CC[C@@H]4[C@@]5(C)CC[C@H](OC(=O)CC(C)(C)C(=O)O)C(C)(C)[C@@H]5CC[C@]43C)[C@@H]12 | > 1000 nM |  |  |
| C=C(C)[C@@H]1CC[C@]2(C(=O)CC(C)=O)CC[C@]3(C)[C@H](CC[C@@H]4[C@@]5(C)CC[C@H](OC(=O)/C=C/N6CCN(C(=O)OC(C)(C)C)CC6)C(C)(C)[C@@H]5CC[C@]43C)[C@@H]12 | > 1000 nM |  |  |
| C=C(C)[C@@H]1CC[C@]2(CN3CCN(C(=O)/C=C/c4ccc5c(c4)OCO5)CC3)CC[C@]3(C)[C@H](CC[C@@H]4[C@@]5(C)CC[C@H](OC(=O)CC(C)(C)C(=O)O)C(C)(C)[C@@H]5CC[C@]43C)[C@@H]12 | > 1000 nM |  |  |
| C=C(C)[C@@H]1CC[C@]2(C(=O)N3CCN(C(=O)/C=C/c4ccc(O)c(OCCCCCCCC)c4)CC3)CC[C@]3(C)[C@H](CC[C@@H]4[C@@]5(C)CC[C@H](OC(=O)CC(C)(C)C(=O)O)C(C)(C)[C@@H]5CC[C@]43C)[C@@H]12 | > 1000 nM |  |  |
| C=C(C)[C@@H]1CC[C@]2(C(=O)N3CCN(C(=O)/C=C/c4ccc(OCOC)c(OCOC)c4)CC3)CC[C@]3(C)[C@H](CC[C@@H]4[C@@]5(C)CC[C@H](OC(=O)CC(C)(C)C(=O)O)C(C)(C)[C@@H]5CC[C@]43C)[C@@H]12 |  |  | > 2000 nM |
| C=C(C)[C@@H]1CC[C@]2(C(=O)O)CC[C@]3(C)[C@H](CC[C@@H]4[C@@]5(C)CC[C@H](OC(=O)/C=C/c6ccc(OCOC)c(OCOC)c6)C(C)(C)[C@@H]5CC[C@]43C)[C@@H]12 | > 1000 nM |  |  |
| C=C(C)[C@@H]1CC[C@]2(C(=O)N3CCN(CCCCC(=O)N4CCN(C(=O)/C=C/c5ccc6c(c5)OCO6)CC4)CC3)CC[C@]3(C)[C@H](CC[C@@H]4[C@@]5(C)CC[C@H](OC(=O)CC(C)(C)C(=O)O)C(C)(C)[C@@H]5CC[C@]43C)[C@@H]12 |  |  | > 2000 nM |
| C=C(C)[C@@H]1CC[C@]2(C(=O)N3CCN(C(=O)/C=C/c4ccc(OCc5cccc(Cl)c5)c(OC)c4)CC3)CC[C@]3(C)[C@H](CC[C@@H]4[C@@]5(C)CC[C@H](OC(=O)CC(C)(C)C(=O)O)C(C)(C)[C@@H]5CC[C@]43C)[C@@H]12 | > 1000 nM |  |  |
| C=C(C)[C@@H]1CC[C@]2(C(=O)CC(=O)CC(C)(C)C(=O)O)CC[C@]3(C)[C@H](CC[C@@H]4[C@@]5(C)CC[C@H](OC(=O)/C=C/N6CCN(C(=O)OC(C)(C)C)CC6)C(C)(C)[C@@H]5CC[C@]43C)[C@@H]12 | > 1000 nM |  |  |
| C=C(C)[C@@H]1CC[C@]2(C(=O)O)CC[C@]3(C)[C@H](CC[C@@H]4[C@@]5(C)CC[C@H](OC(=O)CC(C)(C)C(=O)O)C(C)(C)[C@@H]5CC[C@]43C)[C@@H]12 [BEVIRIMAT] |  |  | > 2000 nM |
| C=C(C)[C@@H]1CC[C@]2(C(=O)N3CCN(C(=O)CC(C)(C)C(=O)O)CC3)CC[C@]3(C)[C@H](CC[C@@H]4[C@@]5(C)CC[C@H](Oc6ccc7c(c6)OCO7)C(C)(C)[C@@H]5CC[C@]43C)[C@@H]12 | > 1000 nM |  |  |
| C=C(C)[C@@H]1CC[C@]2(C(=O)N3CCN(C(=O)CC(C)(C)C(=O)O)CC3)CC[C@]3(C)[C@H](CC[C@@H]4[C@@]5(C)CC[C@H](OC(=O)/C=C/c6ccc7c(c6)OCO7)C(C)(C)[C@@H]5CC[C@]43C)[C@@H]12 | > 1000 nM |  |  |
| C=C(C)[C@@H]1CC[C@]2(C(=O)N3CCN(C(=O)/C=C/c4ccc(OCOC)c(OCCCCCCCC)c4)CC3)CC[C@]3(C)[C@H](CC[C@@H]4[C@@]5(C)CC[C@H](OC(=O)CC(C)(C)C(=O)O)C(C)(C)[C@@H]5CC[C@]43C)[C@@H]12 | > 1000 nM |  |  |
